Data set [1] deals with B16F10 tumor-bearing mice. Nature of the data set: In vivo distribution after topical application, fluorescence imaging. As to conditions: 10 μg per mouse, 1, 3 and 6 hours. The method, boiled down:
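Mice were anaesthetized and dorsal skin depilated, then DiI-labelled peptide-modified vesicles were applied topically. Whole-body fluorescence was imaged. Tumors and major organs were collected for fluorescence imaging at 6 hours after application.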

A short description of data set [2]: Photothermal response to NIR irritation. Type of data set: physicochemical. The note with it: 1 μg/ml, 808 nm NIR 2 W/cm^2 for 3 min, n = 3.
Data set [3] has as its system B16F10 cells. Description: WB protein levels in treated B16F10 cells or their derived OMVs. The class given is cell-based, mouse. The note with it: B16F10, + NIR (Fig. 4G).
The test system of data set [4] is B16F10 melanoma in C57BL/6 mice. Nature of the data set: Antitumor performance, second wave. The note with it: NIR 0.6 W/cm^2, within 3 min, thermographic imaging. Type of data set: in vivo. In short, it runs like this: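 B16F10 cells (3 × 10^6 per mouse) implanted s.c. in right flank of C57BL/6 mice; treatment began at 100 mm3 tumors. Groups (n = 6) got topical ICG-loaded test formulations (0.5 mg OMV/kg). Unabsorbed material was wiped off at 12 h, then the whole tumor was irradiated under anaesthesia at 808 nm, 0.6 W/cm2, 3 min. Tumor sections: TUNEL with proteinase K (20 μg/ml), fluorescein-dUTP 90 min, DAPI counterstain, confocal imaging. Also Fontana-Masson melanin stain, and IHC for cleaved caspase 3, CD63 and S100-β with HRP secondaries and hematoxylin counterstain.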

Data set [5] relates to B16F10 cells. Nature of the data set: qRT-PCR gene levels in treated B16F10 cells. As to conditions: B16F10, + NIR, n = 3. The class given is cell-based, mouse. On the technique in general: Real-time PCR tracks product formation cycle by cycle.
Data set [6] relates to dorsal skin of C57BL/6 mice. Nature of the data set: Skin penetration test, fluorescence in skin slices. Type of data set: in vivo. As to conditions: topical, 10 μg per mouse, 6 hours, fluorescence microscopy. The method, boiled down:
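C57BL/6 mice, 4 weeks old, were anaesthetised and had their dorsal skin depilated. Once skin had restored full function, GFP-labelled test vesicles or free FITC-BSA were applied topically. After 6 h the mice were killed by cervical dislocation, and treated dorsal skin was collected, washed, paraffin-embedded and cut into 6 μm sections. Penetration depth was observed by fluorescence microscopy.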

The test system of a further data set is L02 cells. Nature of the data set: Peptide binding by flow cytometry, L02. The class given is cell-based, human. The note with it: 5 μM peptide, 2 hours, low αvβ3 expression. The method, boiled down: (§1)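 Cells were grown in DMEM with 10% FBS and penicillin/streptomycin at 37°C, 5% CO2. They were seeded at 10^6 per well and cultured 24 h at 37°C. Then 5 μM test peptide was added for 2 h. Cells were washed twice with 4°C PBS, and intracellular fluorescence intensity was read by flow cytometry.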

Data set [7] concerns B16F10 cells. Nature of the data set: Peptide binding by flow cytometry, B16F10. Type of data set: cell-based, mouse. As to conditions: 5 μM peptide, 2 hours, compared with L02 cells. In short, it runs like this: as §1
On the technique in general: Flow cytometry measures light scatter and fluorescence of single cells or particles in a stream.

Data set [8] can be described thus: Transdermal delivery of TRAIL, Franz diffusion cells. The note with it: C57BL/6 mouse skin, ELISA, n = 3. The class given is in vitro ADME, mice. In short, it runs like this:
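Excised C57BL/6 mouse skin was mounted in Franz diffusion cells, with vesicle suspensions (1 μg/ml) in the donor cell. Receptor samples were withdrawn at 0.5, 1, 2, 4, 8, 10 and 24 h and replaced with fresh PBS. TRAIL in the receptor samples was quantified by ELISA.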

A short description of data set [9]: Bioactivity of TRAIL at high temperatures. The note with it: 55 and 60°C, n = 3.
For data set [10], the target named is αvβ3 integrin on B16F10 melanoma cells (mouse (endogenous in B16F10), UniProt P43406 31-1044; O54890 26-787). Nature of the data set: flow cytometry on cells.
Chain of αvβ3 integrin on B16F10 melanoma cells (P43406 31-1044, chain 1 of 2): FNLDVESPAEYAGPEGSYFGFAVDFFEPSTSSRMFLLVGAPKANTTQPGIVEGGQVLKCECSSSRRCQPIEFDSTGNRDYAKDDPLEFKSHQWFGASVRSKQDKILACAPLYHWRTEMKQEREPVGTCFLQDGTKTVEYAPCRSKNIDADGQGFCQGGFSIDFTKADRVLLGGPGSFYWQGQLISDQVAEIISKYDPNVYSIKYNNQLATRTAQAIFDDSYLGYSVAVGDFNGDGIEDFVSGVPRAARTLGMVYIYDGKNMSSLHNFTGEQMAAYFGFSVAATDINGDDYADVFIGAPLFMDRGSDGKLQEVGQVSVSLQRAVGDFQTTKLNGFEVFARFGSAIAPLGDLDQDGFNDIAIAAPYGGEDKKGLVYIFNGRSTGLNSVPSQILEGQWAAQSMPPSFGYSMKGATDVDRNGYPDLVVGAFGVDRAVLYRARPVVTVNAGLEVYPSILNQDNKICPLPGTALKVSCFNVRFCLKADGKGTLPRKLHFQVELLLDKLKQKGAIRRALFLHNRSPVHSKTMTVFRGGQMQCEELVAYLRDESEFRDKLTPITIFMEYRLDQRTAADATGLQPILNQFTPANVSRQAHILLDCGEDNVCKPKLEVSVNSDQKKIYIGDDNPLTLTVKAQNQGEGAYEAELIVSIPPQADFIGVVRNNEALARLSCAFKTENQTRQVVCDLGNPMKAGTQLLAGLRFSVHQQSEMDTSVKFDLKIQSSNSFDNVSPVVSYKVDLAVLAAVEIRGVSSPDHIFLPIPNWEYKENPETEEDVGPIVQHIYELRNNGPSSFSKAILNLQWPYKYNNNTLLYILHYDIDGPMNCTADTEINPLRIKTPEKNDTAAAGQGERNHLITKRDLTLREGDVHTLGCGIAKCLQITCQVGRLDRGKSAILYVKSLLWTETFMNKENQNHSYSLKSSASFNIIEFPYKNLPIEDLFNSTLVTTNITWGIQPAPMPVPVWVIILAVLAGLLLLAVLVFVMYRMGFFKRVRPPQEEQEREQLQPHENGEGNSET
Chain of αvβ3 integrin on B16F10 melanoma cells (O54890 26-787, chain 2 of 2): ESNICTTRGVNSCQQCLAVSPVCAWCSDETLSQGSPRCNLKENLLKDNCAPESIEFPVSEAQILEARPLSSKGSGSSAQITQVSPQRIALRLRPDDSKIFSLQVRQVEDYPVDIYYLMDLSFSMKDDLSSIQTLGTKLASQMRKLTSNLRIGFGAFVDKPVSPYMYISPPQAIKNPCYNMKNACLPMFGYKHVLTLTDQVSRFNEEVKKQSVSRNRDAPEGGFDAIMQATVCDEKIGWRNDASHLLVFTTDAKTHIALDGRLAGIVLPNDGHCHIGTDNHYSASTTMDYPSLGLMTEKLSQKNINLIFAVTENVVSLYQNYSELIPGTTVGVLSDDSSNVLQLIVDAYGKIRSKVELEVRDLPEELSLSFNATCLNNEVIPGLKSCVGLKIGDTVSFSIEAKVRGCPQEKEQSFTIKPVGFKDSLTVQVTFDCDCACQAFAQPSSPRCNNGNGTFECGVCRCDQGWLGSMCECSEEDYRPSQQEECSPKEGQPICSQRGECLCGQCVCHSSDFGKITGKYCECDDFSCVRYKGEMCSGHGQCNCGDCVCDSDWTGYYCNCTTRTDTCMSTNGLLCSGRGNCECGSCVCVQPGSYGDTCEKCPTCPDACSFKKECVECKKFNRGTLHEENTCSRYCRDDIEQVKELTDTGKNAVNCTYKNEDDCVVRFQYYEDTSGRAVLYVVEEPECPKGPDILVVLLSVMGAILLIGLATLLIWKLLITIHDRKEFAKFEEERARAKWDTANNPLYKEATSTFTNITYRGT
The target in data set [11] is human recombinant αvβ3 integrin (R&D Systems), NT-647 labelled (human) (UniProt P06756). Nature of the data set: MST.

Consider seven molecules from publication PMC7455490 (Science Advances, 2020).

Where no end group is shown, it is not given here. [ ]: non-standard residue; d: D form.

Turning to `CCCCCCCCCCCCCCCCCCN1C(=CC=CC2=[N+](CCCCCCCCCCCCCCCCCC)c3ccccc3C2(C)C)C(C)(C)c2ccccc21.[O-][Cl+3]([O-])([O-])[O-]` [Dil, 1,1′-dioctadecyl-3,3,3′,3′-tetramethylindocarbocyanine perchlorate], the “fluorescence at tumor site after topical application” value in data set [1] was “Low fluorescent signal”.

As for `CC1(C)C(/C=C/C=C/C=C/C=C2\N(CCCCS(=O)(=O)O)c3ccc4ccccc4c3C2(C)C)=[N+](CCCCS(=O)(=O)[O-])c2ccc3ccccc3c21` [ICG, indocyanine green], the “temperature reached from 25°C upon NIR irritation” value in data set [2] amounted to 35 °C. In the data set with B16F10 cells [3], the “increase of cleaved caspase 3 level” value stood at 2.4 fold and the “increase of cleaved caspase 8 level” value is 3.3 fold. Further, the “temperature of tumor sites” value in data set [4] is “around 32 °C”. In the data set with B16F10 cells [5], the “c-FLIP mRNA level, decreased to” value was found to be 63% and the “survivin mRNA level, decreased to” value was determined as 56%.

As for “FITC-BSA: fluorescein isothiocyanate (FITC)–labeled bovine serum albumin”, the “penetration through SC, fluorescence in skin slices” value in data set [6] was “incapable of penetrating through SC”.

As to “RhB-RGP: rhodamine B–labeled RGP (RW[code r]NMGGGGIVRRADRAAVP; also: rhodamine B label, position not given here)”, in the data set with L02 cells, the “binding to L02 cells” value is “weak binding”. Also, the “binding to B16F10 cells” value in the data set on B16F10 cells [7] is recorded as “significantly enhanced”.

As for “TRAIL: Recombinant human tumor necrosis factor related apoptosis-inducing ligand”, the “transdermal amount of TRAIL” value in [8] is on record as “too low to be detected”. Also, in data set [9], the “bioactivity of TRAIL at high temperatures” value is “No loss of bioactivity”.

For the molecule RW[code r]NMGGGGIVRRADRAAVP (also: rhodamine B label, position not given here) [rhodamine B-labeled RGP (RhB-RGP)], the “fold fluorescence intensity against RhB-RGD” value in data set [10] was 6.3 fold.

A word on the Kd: it is the equilibrium constant for the complex coming apart. As to RWRNMGGGGIVRRADRAAVP (not fully specified (residue 3); printed as RWrNMGGGGIVRRADRAAVP) [RGP (RWr…), αvβ3 integrin-specific peptide], the Kd in data set [11] was found to be 1.54 nM.
